Source: ChEMBL document CHEMBL1141378, “Structures of steroidal alkaloid oligoglycosides, robeneosides A and B, and antidiabetogenic constituents from the Brazilian medicinal plant Solanum lycocarpum” (2007)

Tests used:
Rattus norvegicus [1] = assay: Inhibition of increase in serum glucose level in sucrose-loaded Wistar rat at 500 mg/kg, po after 2 hrs; format: functional
Procedure, shortened: (§1)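 Male Wistar rats (about 130-150 g) fasted 20-24 h, water allowed. Test sample suspended in 5% acacia solution, given orally at 10 mL/kg; controls get vehicle. Thirty minutes later, 20% (w/v) sucrose at 5 mL/kg po (water for the normal group). Serum taken 0.5, 1 and 2 h after loading; glucose measured by glucose-oxidase method. Means ± SEM; one-way ANOVA with Dunnett's test.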

Rattus norvegicus [2] = assay: Inhibition of increase in serum glucose level in sucrose-loaded Wistar rat at 125 mg/kg, po after 0.5 hrs; format: functional; procedure, shortened: as §1
Rattus norvegicus [3] = assay: Inhibition of increase in serum glucose level in sucrose-loaded Wistar rat at 125 mg/kg, po after 1 hr; format: functional; procedure, shortened: as §1
Rattus norvegicus [4] = assay: Inhibition of increase in serum glucose level in sucrose-loaded Wistar rat at 125 mg/kg, po after 2 hrs; format: functional; procedure, shortened: as §1
Rattus norvegicus [5] = assay: Inhibition of increase in serum glucose level in sucrose-loaded Wistar rat at 500 mg/kg, po after 0.5 hrs; format: functional; procedure, shortened: as §1
Rattus norvegicus [6] = assay: Inhibition of increase in serum glucose level in sucrose-loaded Wistar rat at 500 mg/kg, po after 1 hr; format: functional; procedure, shortened: as §1
Rattus norvegicus [7] = assay: Inhibition of increase in serum glucose level in sucrose-loaded Wistar rat at 50 mg/kg, po after 1 hr; format: functional; procedure, shortened: as §1
Mus musculus [8] = assay: Suppression of gastric emptying in CMC-Na-loaded mouse at 25 mg/kg, po after 30 mins; format: functional, Stomach
Procedure, shortened: (§2)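 Male ddY mice (about 30-32 g) fasted 20-24 h, dosed orally in 5% acacia (10 mL/kg) 30 min before an intragastric meal of 1.5% CMC-Na with 0.05% phenol red (0.5 mL/mouse). Killed 30 min later; stomach homogenized in 0.1 M NaOH, TCA-deproteinized, alkalinized, read at 560 nm. Emptying % calculated against mice killed immediately after the meal. Means ± SEM, Dunnett's test.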

Rattus norvegicus [9] = assay: Inhibition of increase in serum glucose level in sucrose-loaded Wistar rat at 100 mg/kg, po after 1 hr; format: functional; procedure, shortened: as §1
Rattus norvegicus [10] = assay: Inhibition of increase in serum glucose level in sucrose-loaded Wistar rat at 50 mg/kg, po after 2 hrs; format: functional; procedure, shortened: as §1
Rattus norvegicus [11] = assay: Inhibition of increase in serum glucose level in sucrose-loaded Wistar rat at 100 mg/kg, po after 0.5 hrs; format: functional; procedure, shortened: as §1
Rattus norvegicus [12] = assay: Inhibition of increase in serum glucose level in sucrose-loaded Wistar rat at 100 mg/kg, po after 2 hrs; format: functional; procedure, shortened: as §1
Rattus norvegicus [13] = assay: Inhibition of increase in serum glucose level in sucrose-loaded Wistar rat at 50 mg/kg, po after 0.5 hrs; format: functional; procedure, shortened: as §1
Rattus norvegicus [14] = assay: Inhibition of increase in serum glucose level in sucrose-loaded Wistar rat at 25 mg/kg, po after 2 hrs; format: functional; procedure, shortened: as §1
Rattus norvegicus [15] = assay: Inhibition of increase in serum glucose level in sucrose-loaded Wistar rat at 25 mg/kg, po after 1 hr; format: functional; procedure, shortened: as §1
Rattus norvegicus [16] = assay: Inhibition of increase in serum glucose level in sucrose-loaded Wistar rat at 25 mg/kg, po after 0.5 hrs; format: functional; procedure, shortened: as §1
Mus musculus [17] = assay: Suppression of gastric emptying in CMC-Na-loaded mouse at 50 mg/kg, po after 30 mins; format: functional, Stomach; procedure, shortened: as §2
Rattus norvegicus [18] = assay: Inhibition of increase in serum glucose level in sucrose-loaded Wistar rat at 12.5 mg/kg, po after 1hr; format: functional; procedure, shortened: as §1
Rattus norvegicus [19] = assay: Inhibition of increase in serum glucose level in sucrose-loaded Wistar rat at 12.5 mg/kg, po after 2 hrs; format: functional; procedure, shortened: as §1
Rattus norvegicus [20] = assay: Inhibition of increase in serum glucose level in sucrose-loaded Wistar rat at 12.5 mg/kg, po after 0.5 hrs; format: functional; procedure, shortened: as §1

SMILES: CN(C)C(=N)NC(=N)N [METFORMIN]
- Activity (Rattus norvegicus [1]): 119.8 mg/dL
- Activity (Rattus norvegicus [2]): 134.8 mg/dL
- Activity (Rattus norvegicus [3]): 136 mg/dL
- Activity (Rattus norvegicus [4]): 115.5 mg/dL
- Activity (Rattus norvegicus [5]): 113.1 mg/dL
- Activity (Rattus norvegicus [6]): 105.6 mg/dL

SMILES: C[C@@H]1CC[C@@]2(NC1)O[C@H]1C[C@H]3[C@@H]4CC=C5C[C@@H](O[C@@H]6O[C@H](CO)[C@@H](O[C@@H]7O[C@@H](C)[C@H](O)[C@@H](O)[C@H]7O)[C@H](O)[C@H]6O[C@@H]6O[C@@H](C)[C@H](O)[C@@H](O)[C@H]6O)CC[C@]5(C)[C@H]4CC[C@]3(C)[C@H]1[C@@H]2C [SOLAMARGINE]
- Activity (Rattus norvegicus [7]): 117.1 mg/dL
- Activity (Mus musculus [8]): 73.7%
- Activity (Rattus norvegicus [9]): 116.6 mg/dL
- Activity (Rattus norvegicus [10]): 118.7 mg/dL
- Activity (Rattus norvegicus [11]): 118.5 mg/dL
- Activity (Rattus norvegicus [12]): 122.3 mg/dL
- Activity (Rattus norvegicus [13]): 124.3 mg/dL
- Activity (Rattus norvegicus [14]): 133.7 mg/dL
- Activity (Rattus norvegicus [15]): 139.9 mg/dL
- Activity (Rattus norvegicus [16]): 141.7 mg/dL
- Activity (Mus musculus [17]): 58.4%

SMILES: C[C@@H]1CC[C@@]2(NC1)O[C@H]1C[C@H]3[C@@H]4CC=C5C[C@@H](O[C@@H]6O[C@H](CO)[C@H](O)[C@H](O[C@@H]7O[C@H](CO)[C@@H](O)[C@H](O)[C@H]7O)[C@H]6O[C@@H]6O[C@@H](C)[C@H](O)[C@@H](O)[C@H]6O)CC[C@]5(C)[C@H]4CC[C@]3(C)[C@H]1[C@@H]2C [SOLASONINE]
- Activity (Rattus norvegicus [7]): 136.7 mg/dL
- Activity (Mus musculus [8]): 75.4%
- Activity (Rattus norvegicus [9]): 122.4 mg/dL
- Activity (Rattus norvegicus [10]): 135.4 mg/dL
- Activity (Rattus norvegicus [11]): 124.7 mg/dL
- Activity (Rattus norvegicus [12]): 121.9 mg/dL
- Activity (Rattus norvegicus [13]): 132.7 mg/dL
- Activity (Rattus norvegicus [14]): 129.5 mg/dL
- Activity (Rattus norvegicus [15]): 157.6 mg/dL
- Activity (Rattus norvegicus [16]): 158.8 mg/dL
- Activity (Mus musculus [17]): 74.8%

SMILES: CCCCNC(=O)NS(=O)(=O)c1ccc(C)cc1 [TOLBUTAMIDE]
- Activity (Rattus norvegicus [18]): 130.5 mg/dL
- Activity (Rattus norvegicus [19]): 114.9 mg/dL
- Activity (Rattus norvegicus [20]): 152.6 mg/dL
- Activity (Rattus norvegicus [14]): 99.5 mg/dL
- Activity (Rattus norvegicus [15]): 106.3 mg/dL
- Activity (Rattus norvegicus [16]): 138.1 mg/dL
